Reference: publication PMC9123270 (The Journal of Biological Chemistry, 2022)
“And” between values parts separate entries of the source, which are not always exact repeats. Identical values can stand only once.

Columns and labels:
[1] = target: Anopheles gambiae D7 long-form salivary protein AngaD7L2 (Anopheles gambiae); experiment: SPR
[2] = PEAQ-ITC screen against five biogenic amines and five lipids; type: binding; details: leukotrienes other than LTC4
Summary of the method: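 Isothermal titration calorimetry in TBS (20 mM Tris–HCl, 150 mM NaCl, pH 7.4) at 30 °C, 750 rpm. Protein at 5 μM was titrated with 10 μl injections of ligand at 50 μM every 150 s. Lipid ligands were dried under nitrogen, resuspended in TBS, vortexed and sonicated 10 min. Samples were degassed. Data were fitted to a single-site model. At least three replicates.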

[3] = test system: Third-order mesenteric arteries; experiment: Vasoconstriction by pressure myography in isolated mesenteric arteries; parameters: species or system C57Bl/6J mice; details: for LogIC50 of vasoconstriction to U-46619: n = 6
[4] = test system: Human platelet-rich plasma; experiment: Platelet aggregation assay; type: cell-based
[5] = test system: normal control plasma; experiment: Plasma recalcification assay; type: biochemical, human
[6] = test system: normal control plasma; experiment: Prothrombin; type: biochemical, human; details: recombinant protein 15 μM, 5 μl in 50 μl plasma
Summary of the method: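 Normal control plasma (50 μl) was incubated 2 min at 37 °C with 5 μl of test protein (15 μM in Hepes buffer), Hepes buffer (negative control) or 3 μM Alboserpin (positive control). PT was started by adding Neoplastine CI Plus reagent, and clotting time was recorded with stirring. Run in triplicate.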

[7] = test system: normal control plasma; experiment: Activated partial thromboplastin; type: biochemical, human; details: recombinant protein 15 μM, 5 μl in 50 μl plasma
Summary of the method: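 Plasma (50 μl) was preincubated 2 min at 37 °C with 5 μl of test protein (15 μM in Hepes buffer), Hepes buffer (negative control) or 3 μM Alboserpin (positive control). aPTT reagent was added for 3 min at 37 °C, then clotting was started with prewarmed 25 mM CaCl2. Clotting time was recorded on a coagulation analyzer and converted to ratios. Run in triplicate.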

## human coagulation factor XI (natural protein)
[1]
  Kd: 8.47 nM
  koff: 0.00696 s⁻¹
  kon: 99200 M⁻¹ s⁻¹

## human coagulation factor XIIa (enzyme)
[1]
  Kd: 5.03 nM
  koff: 0.403 s⁻¹
  kon: 2.03e+08 M⁻¹ s⁻¹

## human coagulation factor XII (natural protein)
[1]
  Kd: 16.4 nM
  koff: 0.0169 s⁻¹
  kon: 125000 M⁻¹ s⁻¹

B1: AngaD7L1: Recombinant Anopheles gambiae D7 long-form salivary protein, 6xHis-tagged, expressed in human embryonic kidney cells (protein, UniProt Q7PJ76 22-311, looked up)
Long form salivary protein …: FKALDPEEAWYVYERCHEDHLPSGPNRETYLKTWKFWKLEPNDAVTHCYVKCTLAGLQMYDEKTNTFKPETVPVQHEAYKSFTEVESSKVNELQQALSSLNAGSGSCAEVFNAYLPVHNKYVGVSRKIYHGTVDSVAKIYEAKPEIKKQEESFFAYCAKKALGANGKEGYTKLRDYELADSAEFRNAMDCVFRGFRYMDDSGLKVDEVVRDFNLINKSDLEPEVRSVLASCTGTQAYDYYSCLLNSPVKEDFRNAFYFHELRSANYGYLAMGKVYEGPEKVKEELKKLNY
modifications: 6xHis tag
[2]
  Binding of other leukotrienes: did not bind any other leukotriene
[3]; after AngaD7L1 washout
  LogIC50 of vasoconstriction to U-46619: −8.10
[3]; in presence of AngaD7L1 10 μM
  fold reduction in effective constrictive potency of U-46619: ~70 fold
  LogIC50 of vasoconstriction to U-46619: −6.4 and −6.38
[4]; agonist 0.3 μM U-46619, protein 0.3 μM
  Effect on platelet aggregation: reduced platelet aggregation
[4]; agonist 0.3 μM U-46619, protein 1 μM
  Effect on platelet aggregation: platelet aggregation was inhibited
[4]; agonist 0.7 μM U-46619, protein 1 μM
  Effect on platelet aggregation: platelet aggregation was inhibited
[4]; agonist 0.7 μM U-46619, protein 3 μM
  Effect on platelet aggregation: inhibited platelet aggregation
[4]; agonist 1 μM arachidonic acid, protein at any concentration
  Effect on platelet aggregation: no effect
[4]; agonist 1 μg/ml collagen, protein 0.3 μM
  Effect on platelet aggregation: did not inhibit platelet aggregation
[4]; agonist 1 μg/ml collagen, protein 3 μM
  Effect on platelet aggregation: reduced platelet aggregation
[4]; agonist 10 μg/ml collagen, protein 1 μM
  Effect on platelet aggregation: no effect

B2: AngaD7L2: Recombinant Anopheles gambiae D7 long-form salivary protein, 6xHis-tagged, expressed in human embryonic kidney cells (protein)
chain: AQPWKALDPEQALYVYKRCYEDHLPAGSSRVTYLKSWNAWKLEPNDAVTHCYAKCVLIGLQLYEEKDKAFKSERIPVQHEAYKTLNEANSREVTEYQQALASINAGDGSCVALYNAYLPVHNKFVDLSRKLYHGTVEGAAKIYAAMPQIKQKGESFFAYCAKKIWGGYNKKEWKRGRNYELSGSSQFKKVIDCIFRGLRYMDDSGLKVDEVVRDFNLINKSDLEPEVRSVLASCTGTQAYDYYSCLLNSPVKEDFKNAFDFHELRSADYAFLLRGKVYEGPEQVKEEMKHLNTTVHF
modifications: left off: His6, C-terminal, state not stated
[5]; final concentration 5 μM
  Plasma recalcification (time to OD = 0.025): entirely unable to coagulate
[5]; serially diluted recombinant protein, versus Hepes buffer negative control
  Plasma recalcification (time to OD = 0.025): dose-dependent anticoagulant response
[6]
  PT clotting time (extrinsic pathway): did not have an observable effect
[7]
  aPTT time to coagulation (intrinsic pathway): significantly increased
